Activity and inhibition data for one compound are collected here from ChEMBL document CHEMBL4316598, “Synthesis, antiproliferative and apoptosis induction potential activities of novel bis(indolyl)hydrazide-hydrazone derivatives” (Bioorg Med Chem, 2019).

For experiment [1], the system named is HeLa. Kind of experiment: Induction of apoptosis in human HeLa cells assessed as late apoptotic cells at 1 uM after 12 hrs by annexin-V FITC/propidium iodide staining based flow cytometric analysis relative to control. Type of experiment: functional. The essentials: (§1)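 Cells were grown in DMEM with 10% heat-inactivated FBS at 37 °C and 5% CO₂, then plated at 500,000 cells/well in 24-well plates. They were treated from a DMSO stock (DMSO ≤0.1%) for 8, 12 or 16 h. After a PBS wash, cells were resuspended in binding buffer (10 mM HEPES pH 7.4, 2.5 mM CaCl₂, 140 mM NaCl, 0.1% BSA), stained 40 min with FITC-annexin V, then with PI, and run on the flow cytometer immediately. Values are the mean of three independent experiments.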
For orientation: A flow cytometer gives signals particle by particle.

Experiment [2] concerns the target T1, Tyrosine-protein phosphatase non-receptor type 1 (Homo sapiens) (UniProt P18031).
T1 sequence (whole entry): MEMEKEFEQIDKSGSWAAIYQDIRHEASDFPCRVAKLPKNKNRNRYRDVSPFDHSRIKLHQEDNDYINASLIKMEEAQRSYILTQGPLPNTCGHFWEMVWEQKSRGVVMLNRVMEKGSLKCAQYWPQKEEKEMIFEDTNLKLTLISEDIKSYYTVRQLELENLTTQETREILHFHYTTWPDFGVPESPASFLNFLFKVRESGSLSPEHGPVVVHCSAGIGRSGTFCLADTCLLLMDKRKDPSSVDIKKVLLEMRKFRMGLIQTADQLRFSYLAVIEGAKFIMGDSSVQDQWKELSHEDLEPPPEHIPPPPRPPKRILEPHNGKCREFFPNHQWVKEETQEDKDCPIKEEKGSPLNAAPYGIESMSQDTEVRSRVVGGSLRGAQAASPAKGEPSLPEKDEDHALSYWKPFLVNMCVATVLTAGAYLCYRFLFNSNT
In words: Inhibition of recombinant human PTP1B using 6,8-difluoro-4-methylumbelliferyl phosphate fluorogenic substrate at 50 uM measured over 30 mins by fluorescence assay relative to control. The essentials: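 Recombinant human PTP1B, 1.56 ng/well, in buffer of 25 mM HEPES, 50 mM NaCl, 2.5 mM EDTA, DTT and 0.01 mg/mL human albumin. Preincubated with compound for 30 min in the dark, then DiFMUP added (25 μL of 10 μM solution). Fluorescence read after 10 min (ex 360/em 465 nm). Triplicates; % inhibition relative to PTP inhibitor IV (0.16 mM) and buffer controls.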

For experiment [3], the system named is HeLa. In words: Induction of apoptosis in human HeLa cells assessed as necrotic cells at 1 uM after 12 hrs by annexin-V FITC/propidium iodide staining based flow cytometric analysis relative to control. Type of experiment: functional. Put shortly:
as §1

The test system of the next experiment is MCF7. Kind of experiment: Induction of apoptosis in human MCF7 cells assessed as late apoptotic cells at 1 uM after 16 hrs by annexin-V FITC/propidium iodide staining based flow cytometric analysis relative to control. Format: functional. The essentials: as §1

Regarding `Cn1cc(/C=N\NC(=O)c2cn(C)c3ccc(Br)cc23)c2ccccc21`, the Activity in the experiment with HeLa [1] came to 18.42%; in the experiment on HeLa [3] it was 0.3%; with MCF7, 58.43%. Also, in experiment [2], the inhibition (in general, the change of the read-out against control, counted positive when it falls) was found to be 48%.
